Assay results from ChEMBL document CHEMBL2396599, “Design of cell-permeable stapled peptides as HIV-1 integrase inhibitors” (J Med Chem, 2013).
Starred links: 1 amine or outer side, 2 acyl side, 3 side chain; linkers in the order of their positions; H or OH if unused. Positions of bridges follow the written chain, without caps; N, C: chain ends. Non-standard residues stand in square brackets, D forms with d. Residues, ends and D or L forms follow the SMILES beside them. αMeNva(5-ylidene) = C[C@@](CCC=[*:3])(N[*:1])C(=O)[*:2]; X1 = C[C@@](CCCCC=[*:3])(N[*:1])C(=O)[*:2]; X3 = C=CCCCC[C@](C)(N[*:1])C(=O)[*:2]; X2 = C=CC[C@](C)(N[*:1])C(=O)[*:2]; S5 = C=CCCC[C@](C)(N)C(=O)O

What was measured:
[1] = target: T1, Human immunodeficiency virus type 1 integrase (Human immunodeficiency virus 1, UniProt Q7ZJM1); assay: Inhibition of wild type HIV-1 integrase 3' processing activity after 30 mins
How it was run: (§1)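 IC₅₀ is the concentration giving 50% inhibition of HIV-1 integrase enzymatic activity, determined separately for 3′-processing and for strand transfer.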

[2] = target: T1, Human immunodeficiency virus type 1 integrase; assay: Inhibition of wild type HIV-1 integrase strand transfer activity after 30 mins; how it was run: as §1
[3] = target: T1, Human immunodeficiency virus type 1 integrase; assay: Inhibition of HIV-1 His6-tagged integrase assessed as inhibition of LEDGF/p75-integrase interaction incubated 30 mins prior to flag-tagged LEDGF/p75 addition measured after 1 hr by AlphaScreen assay
How it was run: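 IC₅₀ is the concentration giving 50% inhibition of the interaction between LEDGF/p75 and HIV-1 integrase.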

[4] = Therapeutic index, ratio of CC50 for human MT4 cells to EC50 for Human immunodeficiency virus 1; assay type: cell-based; conditions: read-out: Ratio CC50/EC50
How it was run: (§2)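 Antiviral activity taken as the concentration giving 50% protection of HIV-1-infected MT-4 cells. Cytotoxicity was read as 50% cell death in the same cells. Therapeutic index = CC₅₀/EC₅₀.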

[5] = Cytotoxicity against human MT4 cells by MTT assay; assay type: cell-based
How it was run: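 CC₅₀ was the concentration causing 50% death of MT-4 cells, in the same cells used for the HIV-1 cytoprotection assay. This value feeds the CC₅₀/EC₅₀ ratio.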

[6] = system: Human immunodeficiency virus 1; assay: Antiviral activity against Human immunodeficiency virus 1 infected in human MT4 cells assessed as inhibition of virus-induced cytopathic effect by MTT assay; assay type: functional, organism-based; conditions: Human immunodeficiency virus 1, MT4; how it was run: as §2
[7] = Drug uptake in human PANC1 cell nucleus at 40 uM after 1 to 3 hrs by Draq5 staining-based confocal microscopy; assay type: ADME; conditions: panc-1, 40 µM
How it was run: (§3)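 CEM, HCT116 and Panc-1 cells were treated with the fluorescein-labelled stapled peptide for 3 h. Uptake was imaged by confocal microscopy with Draq5 nuclear staining.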

[8] = Drug uptake in human HCT116 cell nucleus at 40 uM after 1 to 3 hrs by Draq5 staining-based confocal microscopy; assay type: ADME; conditions: hct-116, 40 µM; how it was run: as §3
[9] = Drug uptake in human CEM cell nucleus at 40 uM after 1 to 3 hrs by Draq5 staining-based confocal microscopy; assay type: ADME; conditions: ccrf-cem; how it was run: as §3
[10] = Cellular uptake in human PANC1 cell cytoplasm at 40 uM after 1 to 3 hrs by Draq5 staining-based confocal microscopy; assay type: ADME; conditions: panc-1, 40 µM; how it was run: as §3
[11] = Cellular uptake in human HCT116 cell cytoplasm at 40 uM after 1 to 3 hrs by Draq5 staining-based confocal microscopy; assay type: ADME; conditions: hct-116, 40 µM; how it was run: as §3
[12] = Cellular uptake in human CEM cytoplasm at 40 uM after 1 to 3 hrs by Draq5 staining-based confocal microscopy; assay type: ADME; how it was run: as §3
MT4 = assay: Cellular uptake in human MT4 cells at 10 to 500 uM after 1 hr by confocal microscopy; assay type: ADME, cell-based; conditions: mt4, 1 h
How it was run: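 Fluorescein-labelled peptides were incubated with MT-4 cells for 1 h. Confocal z-stacks were taken at 0.3 step, with FITC excited at 488 nm and a cell-membrane dye at 543 nm.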

[13] = system: Human immunodeficiency virus; assay: Antiviral activity against AMD3100-resistant Human immunodeficiency virus; assay type: functional, organism-based; conditions: Human immunodeficiency virus 1

T1 sequence (Q7ZJM1 whole entry): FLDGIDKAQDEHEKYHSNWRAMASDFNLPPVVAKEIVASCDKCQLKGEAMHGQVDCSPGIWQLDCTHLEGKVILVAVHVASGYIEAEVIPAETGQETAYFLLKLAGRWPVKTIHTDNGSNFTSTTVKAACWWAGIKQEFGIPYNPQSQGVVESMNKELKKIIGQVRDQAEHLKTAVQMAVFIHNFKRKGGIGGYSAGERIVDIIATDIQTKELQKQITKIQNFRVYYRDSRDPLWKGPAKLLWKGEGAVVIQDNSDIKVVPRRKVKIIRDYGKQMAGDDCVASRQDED

SMILES | IC50 [1] [µM] | IC50 [2] [µM] | IC50 [3] [µM] | Drug uptake [7] | Drug uptake [8] | Drug uptake [9] | Drug uptake [10] | Drug uptake [11] | Drug uptake [12] | Drug uptake (MT4) | selectivity ratio [4] | CC50 [5] [µM] | EC50 [6] [µM] | EC50 [13] [µM]
C=CCCC[C@](C)(NC(=O)CNC(=O)[C@H](C)NC(=O)[C@H](CC(C)C)NC(=O)[C@](C)(CCCC=C)NC(=O)[C@H](CC(C)C)NC(=O)[C@H](CC(C)C)NC(=O)[C@H](Cc1ccccc1)NC(=O)[C@H](Cc1ccc(O)cc1)NC(=O)[C@H](C)NC(=O)[C@@H](N)[C@@H](C)O)C(=O)N[C@@H](Cc1c[nH]c2ccccc12)C(=O)O (H-TAYFLL[S5]LAG[S5]W-OH) | > 100 | > 100 | – | – | – | – | – | – | – | – | – | – | – | –
C=CC[C@](C)(NC(=O)[C@H](CC(C)C)NC(=O)[C@H](CCCCN)NC(=O)[C@H](CC(C)C)NC(=O)[C@](C)(CC=C)NC(=O)[C@H](Cc1ccccc1)NC(=O)[C@H](Cc1ccc(O)cc1)NC(=O)[C@H](C)NC(=O)[C@@H](N)[C@@H](C)O)C(=O)NCC(=O)N[C@@H](CCCNC(=N)N)C(=O)N[C@@H](Cc1c[nH]c2ccccc12)C(=O)O (H-TAYF[X2]LKL[X2]GRW-OH) | > 333 | > 111 | – | – | – | – | – | – | – | – | – | – | – | –
CC(C)C[C@@H]1NC(=O)[C@H](CCCCN)NC(=O)[C@H](CC(C)C)NC(=O)[C@@](C)(NC(=O)[C@H](Cc2ccccc2)NC(=O)[C@H](Cc2ccc(O)cc2)NC(=O)[C@H](C)NC(=O)[C@@H](N)[C@@H](C)O)CC/C=C/CC[C@@](C)(C(=O)NCC(=O)N[C@@H](CCCNC(=N)N)C(=O)N[C@@H](Cc2c[nH]c3ccccc23)C(=O)O)NC1=O (H-TAYF[αMeNva(5-ylidene)]LKL[αMeNva(5-ylidene)]GRW-OH; staple (E) 5-9) | 90 | 83 | 14 | – | – | – | – | – | – | – | – | 40 | > 40 | –
CC[C@H](C)[C@@H]1NC(=O)[C@H](CC(C)C)NC(=O)[C@@](C)(NC(=O)[C@H](Cc2ccccc2)NC(=O)[C@H](Cc2ccc(O)cc2)NC(=O)[C@H](C)NC(=O)[C@@H](N)[C@@H](C)O)CCC/C=C\CCC[C@@](C)(C(=O)NCC(=O)N[C@@H](CCCNC(=N)N)C(=O)N[C@@H](Cc2c[nH]c3ccccc23)C(=O)O)NC(=O)[C@H](CC(C)C)NC1=O (H-TAYF[S5]LIL[S5]GRW-OH; staple (Z) 5-9) | 22 | 25 | 5 | – | – | – | – | – | – | – | 8 | 41 | 5 | 4.3
CC(C)C[C@H](NC(=O)[C@H](Cc1ccccc1)NC(=O)[C@H](Cc1ccc(O)cc1)NC(=O)[C@H](C)NC(=O)[C@@H](N)[C@@H](C)O)C(=O)N[C@@H](CC(C)C)C(=O)N[C@@]1(C)CCC/C=C/CCC[C@@](C)(C(=O)N[C@@H](Cc2c[nH]c3ccccc23)C(=O)O)NC(=O)CNC(=O)[C@H](C)NC(=O)[C@H](CC(C)C)NC1=O (H-TAYFLL[S5]LAG[S5]W-OH; staple (E) 7-11) | > 100 | > 100 | – | – | – | – | – | – | – | – | – | – | – | –
C=CCCCC[C@](C)(NC(=O)[C@H](CC(C)C)NC(=O)[C@H](CCCCN)NC(=O)[C@H](CC(C)C)NC(=O)[C@](C)(CCCCC=C)NC(=O)[C@H](Cc1ccccc1)NC(=O)[C@H](Cc1ccc(O)cc1)NC(=O)[C@H](C)NC(=O)[C@@H](N)[C@@H](C)O)C(=O)NCC(=O)N[C@@H](CCCNC(=N)N)C(=O)N[C@@H](Cc1c[nH]c2ccccc12)C(=O)O (H-TAYF[X3]LKL[X3]GRW-OH) | 61 | 43 | – | – | – | – | – | – | – | – | – | – | – | –

Further lines, with some results ahead:

IC50 [1] [µM] | IC50 [2] [µM] | IC50 [3] [µM] | Drug uptake [7] | Drug uptake [8] | Drug uptake [9] | Drug uptake [10] | Drug uptake [11] | Drug uptake [12] | Drug uptake (MT4) | SMILES | selectivity ratio [4] | CC50 [5] [µM] | EC50 [6] [µM] | EC50 [13] [µM]
15 | 11 | > 100 | – | – | – | – | – | – | – | C=CCCC[C@](C)(NC(=O)[C@H](CC(C)C)NC(=O)[C@@H](NC(=O)[C@H](CC(C)C)NC(=O)[C@](C)(CCCC=C)NC(=O)[C@H](Cc1ccccc1)NC(=O)[C@H](Cc1ccc(O)cc1)NC(=O)[C@H](C)NC(=O)[C@@H](N)[C@@H](C)O)[C@@H](C)CC)C(=O)NCC(=O)N[C@@H](CCCNC(=N)N)C(=O)N[C@@H](Cc1c[nH]c2ccccc12)C(=O)O (H-TAYF[S5]LIL[S5]GRW-OH) | 1.6 | 18 | 11 | –
9 | 6 | 14 | – | – | – | – | – | – | – | CC(C)C[C@@H]1NC(=O)[C@H](CCCCN)NC(=O)[C@H](CC(C)C)NC(=O)[C@@](C)(NC(=O)[C@H](Cc2ccccc2)NC(=O)[C@H](Cc2ccc(O)cc2)NC(=O)[C@H](C)NC(=O)[C@@H](N)[C@@H](C)O)CCC/C=C\CCC[C@@](C)(C(=O)NCC(=O)N[C@@H](CCCNC(=N)N)C(=O)N[C@@H](Cc2c[nH]c3ccccc23)C(=O)O)NC1=O (H-TAYF[S5]LKL[S5]GRW-OH; staple (Z) 5-9) | 3 | 50 | 20 | –
48 | 44 | – | – | – | – | – | – | – | – | CC(C)C[C@@H]1NC(=O)[C@H](CCCCN)NC(=O)[C@H](CC(C)C)NC(=O)[C@@](C)(NC(=O)[C@H](Cc2ccccc2)NC(=O)[C@H](Cc2ccc(O)cc2)NC(=O)[C@H](C)NC(=O)[C@@H](N)[C@@H](C)O)CCCC/C=C/CCCC[C@@](C)(C(=O)NCC(=O)N[C@@H](CCCNC(=N)N)C(=O)N[C@@H](Cc2c[nH]c3ccccc23)C(=O)O)NC1=O (H-TAYF[X1]LKL[X1]GRW-OH; staple (E) 5-9) | – | – | – | –
5 | 6 | 25 | Active | Active | Active | Active | Active | Active | Active | CC(C)C[C@@H]1NC(=O)[C@H](CCCCN)NC(=O)[C@H](CC(C)C)NC(=O)[C@@](C)(NC(=O)[C@H](Cc2ccccc2)NC(=O)[C@H](Cc2ccc(O)cc2)NC(=O)[C@H](C)NC(=O)[C@@H](NC(=O)c2ccc3c(c2)C(=O)OC32c3ccc(O)cc3Oc3cc(O)ccc32)[C@@H](C)O)CCC/C=C\CCC[C@@](C)(C(=O)NCC(=O)N[C@@H](CCCNC(=N)N)C(=O)N[C@@H](Cc2c[nH]c3ccccc23)C(=O)O)NC1=O (mixture of isomers) | > 11 | > 125 | 11 | –
17.5 | 6.2 | 25 | – | – | – | – | – | – | Not Active | CC(C)C[C@H](NC(=O)[C@H](CCCCN)NC(=O)[C@H](CC(C)C)NC(=O)[C@H](CC(C)C)NC(=O)[C@H](Cc1ccccc1)NC(=O)[C@H](Cc1ccc(O)cc1)NC(=O)[C@H](C)NC(=O)[C@@H](NC(=O)c1ccc2c(c1)C(=O)OC21c2ccc(O)cc2Oc2cc(O)ccc21)[C@@H](C)O)C(=O)N[C@@H](C)C(=O)NCC(=O)N[C@@H](CCCNC(=N)N)C(=O)N[C@@H](Cc1c[nH]c2ccccc12)C(=O)O (mixture of isomers) | 5 | 70 | 13 | –
53 | 19 | > 100 | – | – | – | – | – | – | – | CC(C)C[C@H](NC(=O)[C@H](CCCCN)NC(=O)[C@H](CC(C)C)NC(=O)[C@]1(C)CCC/C=C\CCC[C@](C)(N)C(=O)N[C@@H](C)C(=O)N[C@@H](Cc2ccc(O)cc2)C(=O)N[C@@H](Cc2ccccc2)C(=O)N1)C(=O)N[C@@H](C)C(=O)NCC(=O)N[C@@H](CCCNC(=N)N)C(=O)N[C@@H](Cc1c[nH]c2ccccc12)C(=O)O (H-[S5]AYF[S5]LKLAGRW-OH; staple (Z) 1-5) | 6 | 25 | 4 | –
